Among the data in ChEMBL document CHEMBL3272197, “Synthesis and in vitro evaluation of 8-hydroxyquinoline analogs as inhibitors of dental plaque” (J Med Chem, 1976) are logP, inhibition and inhibition of growth values, retold here.

Molecules are shown by their SMILES.

Series [1] can be described thus: 1-Octanol-water partition coefficient, log P of the compound after 90 mins. The format is physicochemical. In outline:
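Partitioning between 1-octanol and water. Phase volume ratio and sample amount set so that the aqueous-layer absorbance fell mostly between 0.2 and 0.9 in a 1-cm cell. The aqueous concentration was read spectrophotometrically and the octanol concentration was taken by difference. P = C_octanol/C_H2O. At least triplicate determinations used different sample amounts, and the mean log P is reported.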

Series [2] deals with Streptococcus mutans. Nature of the series: Antibacterial activity against Streptococcus mutans 6715 assessed as inhibition of plaque formation in human teeth at 10^-1 M after 24 hrs. The format is functional. As to conditions: Streptococcus mutans, 6715, 24 h. In outline:
(§1)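 Sterilized extracted human teeth were immersed in Me2SO solutions of compound for two 1-min periods, each followed by 1-min air exposure. Teeth were then washed in distilled water for 5 min and incubated anaerobically at 37° in sucrose-containing trypticase broth with S. mutans.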

Series [3] relates to Streptococcus mutans. Nature of the series: Antibacterial activity against Streptococcus mutans 6715 assessed as inhibition of plaque formation in human teeth at 10^-1 M after 48 hrs. The format is functional. To be noted: Streptococcus mutans, 6715, 48 h. In outline: as §1
The test system of series [4] is Streptococcus mutans. Nature of the series: Antibacterial activity against Streptococcus mutans 6715 assessed as growth inhibition at 10^-4 M after 24 hrs. In kind it is functional. To be noted: Streptococcus mutans, 6715, 24 h; read-out: GI. Summed up: (§2)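 Test compounds as HCl salts were added in aqueous solution to sterile trypticase broth with 50% sucrose stock, then inoculated with a 24-hr culture of S. mutans 6715. Cultures were incubated anaerobically (Gaspak) at 37°. Bacterial growth was scored at 24 and 48 hr, with a solvent control run concurrently.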

For series [5], the system named is Streptococcus mutans. Nature of the series: Antibacterial activity against Streptococcus mutans 6715 assessed as growth inhibition at 10^-4 M after 48 hrs. In kind it is functional. As to conditions: Streptococcus mutans, 6715, 48 h; read-out: GI. Summed up:
as §2

Series [6] has as its system Streptococcus mutans. Nature of the series: Antibacterial activity against Streptococcus mutans 6715 assessed as growth inhibition at 10^-5 M after 24 hrs. In kind it is functional. As to conditions: Streptococcus mutans, 6715, 24 h; read-out: GI. In outline: as §2
The subject of series [7] is Streptococcus mutans. Nature of the series: Antibacterial activity against Streptococcus mutans 6715 assessed as growth inhibition at 10^-5 M after 48 hrs. In kind it is functional. As to conditions: Streptococcus mutans, 6715, 48 h; read-out: GI. Summed up: as §2
Series [8] has as its system Streptococcus mutans. Nature of the series: Antibacterial activity against Streptococcus mutans 6715 assessed as growth inhibition at 10^-6 M after 24 hrs. The format is functional. As to conditions: Streptococcus mutans, 6715, 24 h; read-out: GI. Summed up:
as §2

The test system of series [9] is Streptococcus mutans. Nature of the series: Antibacterial activity against Streptococcus mutans 6715 assessed as growth inhibition at 10^-6 M after 48 hrs. In kind it is functional. As to conditions: Streptococcus mutans, 6715, 48 h; read-out: GI. In outline:
as §2

Series [10] has as its system Streptococcus mutans. Nature of the series: Antibacterial activity against Streptococcus mutans 6715 assessed as inhibition of plaque formation in human teeth at 10^-2 M after 24 hrs. In kind it is functional. To be noted: Streptococcus mutans, 6715, 24 h. Summed up: as §1
Series [11] concerns Streptococcus mutans. Nature of the series: Antibacterial activity against Streptococcus mutans 6715 assessed as inhibition of plaque formation in human teeth at 10^-2 M after 48 hrs. The format is functional. As to conditions: Streptococcus mutans, 6715, 48 h. Summed up:
as §1

Take `OCc1ccc(O)c2ncccc12` [listing 1 of 2 here]: the logP at 1.5 h in series [1] was 1. Further, the inhibition at 100000 µM with Streptococcus mutans [2] and in the series with Streptococcus mutans [3] was 0% throughout.

In the case of `Oc1ccc(F)c2cccnc12` [listing 1 of 2 here], the inhibition of growth at 100 µM in the series with Streptococcus mutans [4] and in the series on Streptococcus mutans [5] was 100% in each case. Also, the inhibition of growth at 10 µM was found to be 80% in the series with Streptococcus mutans [6] and 0% in the series with Streptococcus mutans [7]. Besides, the inhibition of growth at 1 µM in the series on Streptococcus mutans [8] and with Streptococcus mutans [9] was 0% in each case.

As for `COCc1ccc(O)c2ncccc12` [listing 1 of 2 here], the inhibition of growth at 100 µM with Streptococcus mutans [4] came out at 100%; in the series on Streptococcus mutans [5] it was 80%. The inhibition of growth at 10 µM in the series with Streptococcus mutans [6] came out at 0%.

As to `Oc1ccc(O)c2ncccc12` [listing 1 of 2 here], the inhibition of growth at 100 µM in the series on Streptococcus mutans [4] and in the series on Streptococcus mutans [5] was 0% each time.

On to `Oc1ccc(I)c2cccnc12` [listing 1 of 2 here], for which the inhibition of growth at 100 µM with Streptococcus mutans [4] and in the series on Streptococcus mutans [5] was 100% each time. The values for the inhibition of growth at 10 µM in the series on Streptococcus mutans [6] and in the series on Streptococcus mutans [7] were 100% and 60%, respectively. Further, the inhibition of growth at 1 µM with Streptococcus mutans [8] and with Streptococcus mutans [9] was 0% in each case.

For the compound `OCc1ccc(O)c2ncccc12` [listing 2 of 2 here], the inhibition of growth at 100 µM with Streptococcus mutans [4] and in the series on Streptococcus mutans [5] was 0% throughout.

As to `O=Cc1ccc(O)c2ncccc12` [listing 1 of 2 here], the inhibition of growth at 100 µM in the series on Streptococcus mutans [4] and in the series with Streptococcus mutans [5] was 100% each time. Moreover, the inhibition of growth at 10 µM in the series with Streptococcus mutans [6] came to 0%.

Consider `COC(=O)Cc1ccc(O)c2ncccc12` [listing 1 of 2 here], for which the inhibition of growth at 100 µM with Streptococcus mutans [4] and in the series on Streptococcus mutans [5] was 100% throughout. Moreover, the inhibition of growth at 10 µM turned out to be 60% with Streptococcus mutans [6] and 0% with Streptococcus mutans [7]. Further, the inhibition of growth at 1 µM in the series with Streptococcus mutans [8] and with Streptococcus mutans [9] was 0% each time.

With `COCc1ccc(O)c2ncccc12` [listing 2 of 2 here], the logP at 1.5 h in [1] worked out at 1.78. Further, the values for the inhibition at 100000 µM with Streptococcus mutans [2] and in the series with Streptococcus mutans [3] were 80% and 60%, respectively. Also, the inhibition at 10000 µM with Streptococcus mutans [10] and with Streptococcus mutans [11] was 20% in each case.

Regarding `O=Cc1ccc(O)c2ncccc12` [listing 2 of 2 here], the logP at 1.5 h in series [1] turned out to be 1.63. In addition, the values for the inhibition at 100000 µM in the series on Streptococcus mutans [2] and with Streptococcus mutans [3] were 100% and 80%, respectively. In addition, the inhibition at 10000 µM in the series on Streptococcus mutans [10] and with Streptococcus mutans [11] was 40% each time.

`O=C(O)Cc1ccc(O)c2ncccc12` [listing 1 of 2 here]: the inhibition at 100000 µM in the series with Streptococcus mutans [2] and in the series with Streptococcus mutans [3] was 0% each time.

In series [1], `CC(=O)c1ccc(O)c2ncccc12` [listing 1 of 2 here] registered a logP at 1.5 h of 1.8. The inhibition at 100000 µM in the series with Streptococcus mutans [2] and in the series with Streptococcus mutans [3] was 100% throughout. In addition, the inhibition at 10000 µM in the series with Streptococcus mutans [10] and in the series with Streptococcus mutans [11] was 60% each time.

As to `Oc1ccc(F)c2cccnc12` [listing 2 of 2 here], in series [1], the logP at 1.5 h amounted to 2.3. Besides, the inhibition at 100000 µM in the series on Streptococcus mutans [2] and in the series on Streptococcus mutans [3] was 80% throughout. Besides, the figures for the inhibition at 10000 µM in the series with Streptococcus mutans [10] and in the series on Streptococcus mutans [11] were 80% and 60%, respectively.

In the case of `CCOC(=O)Cc1ccc(O)c2ncccc12` [listing 1 of 2 here], the inhibition of growth at 100 µM in the series with Streptococcus mutans [4] and in the series on Streptococcus mutans [5] was 100% throughout. The inhibition of growth at 10 µM is 100% in the series on Streptococcus mutans [6] and 0% in the series with Streptococcus mutans [7]. Moreover, the inhibition of growth at 1 µM with Streptococcus mutans [8] and in the series with Streptococcus mutans [9] was 0% in each case.

The compound `Oc1ccc(O)c2ncccc12` [listing 2 of 2 here] yielded a logP at 1.5 h in series [1] of 1.42. Further, the inhibition at 100000 µM stood at 60% with Streptococcus mutans [2] and 0% in the series with Streptococcus mutans [3]. The inhibition at 10000 µM in the series with Streptococcus mutans [10] and in the series on Streptococcus mutans [11] was 0% throughout.

Consider `N#CCc1ccc(O)c2ncccc12` [listing 1 of 2 here], for which the values for the inhibition of growth at 100 µM with Streptococcus mutans [4] and in the series on Streptococcus mutans [5] were 80% and 20%, respectively. Also, in the series with Streptococcus mutans [6], the inhibition of growth at 10 µM was 0%.

Consider `Oc1cccc2cccnc12`, for which the inhibition of growth at 100 µM in the series with Streptococcus mutans [4] and in the series with Streptococcus mutans [5] was 100% each time. Also, the inhibition of growth at 10 µM with Streptococcus mutans [6] and with Streptococcus mutans [7] was 100% in each case. Also, the inhibition of growth at 1 µM in the series with Streptococcus mutans [8] and with Streptococcus mutans [9] was 0% in each case.

On to `N#CCc1ccc(O)c2ncccc12` [listing 2 of 2 here], for which the logP at 1.5 h in [1] was 1.81. Also, the inhibition at 100000 µM with Streptococcus mutans [2] and with Streptococcus mutans [3] was 80% in each case. In addition, the inhibition at 10000 µM with Streptococcus mutans [10] and in the series on Streptococcus mutans [11] was 0% throughout.

As for `Oc1ccc(I)c2cccnc12` [listing 2 of 2 here], the logP at 1.5 h in series [1] turned out to be 3.27. In addition, the inhibition at 100000 µM in the series with Streptococcus mutans [2] and with Streptococcus mutans [3] was 100% each time. The figures for the inhibition at 10000 µM in the series on Streptococcus mutans [10] and in the series with Streptococcus mutans [11] were 80% and 20%, respectively.

Regarding `CC(=O)c1ccc(O)c2ncccc12` [listing 2 of 2 here], the inhibition of growth at 100 µM with Streptococcus mutans [4] and in the series with Streptococcus mutans [5] was 100% throughout. The inhibition of growth at 10 µM with Streptococcus mutans [6] was found to be 100%; with Streptococcus mutans [7] it was 0%. Moreover, the inhibition of growth at 1 µM in the series on Streptococcus mutans [8] and in the series with Streptococcus mutans [9] was 0% in each case.

`CCOC(=O)Cc1ccc(O)c2ncccc12` [listing 2 of 2 here] registered a logP at 1.5 h in series [1] of 2.26. Besides, the inhibition at 100000 µM with Streptococcus mutans [2] was found to be 100%; in the series with Streptococcus mutans [3], 80%. In addition, the figures for the inhibition at 10000 µM with Streptococcus mutans [10] and in the series with Streptococcus mutans [11] were 20% and 0%, respectively.

`COC(=O)Cc1ccc(O)c2ncccc12` [listing 2 of 2 here] had a logP at 1.5 h in series [1] of 1.59. Besides, the inhibition at 100000 µM in the series with Streptococcus mutans [2] and in the series with Streptococcus mutans [3] was 100% each time. In addition, the results for the inhibition at 10000 µM with Streptococcus mutans [10] and with Streptococcus mutans [11] were 20% and 0%, respectively.

Regarding `O=C(O)Cc1ccc(O)c2ncccc12` [listing 2 of 2 here], the inhibition of growth at 100 µM with Streptococcus mutans [4] and in the series with Streptococcus mutans [5] was 0% throughout.

In series [1], `Oc1cccc2cccnc12` [OXYQUINOLINE] yielded a logP at 1.5 h of 1.94. The inhibition at 100000 µM in the series with Streptococcus mutans [2] and in the series with Streptococcus mutans [3] was 100% each time. In addition, the inhibition at 10000 µM with Streptococcus mutans [10] and in the series on Streptococcus mutans [11] was 0% in each case.
